The text below walks through data of PubChem BioAssay AID617 (SRMLSC, 2007).

SMILES strings stand for the structures.

Broadly, the IC50 is the concentration that gives 50% inhibition.

The test relates to E. coli BW25113 ΔtolC growth inhibition, OD615. In words: E. coli ΔtolC antibacterial growth inhibition – strain BW25113 ΔtolC::kan, dose response (AID 617). The method in brief: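 Test system: E. coli BW25113 ΔtolC::kan bacteria | Amount: 1:1000 diluted subculture inoculum | Medium: LB plus kanamycin | Timing: 20 h exposure at 37 °C | Signal: Absorbance at 615 nm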
Turning to `CCc1ccccc1N(CC)C(=O)CCc1nc(-c2ccc(C)cc2)no1`, the IC50 is 11.2 µM.

Take `CC1CCCCN1C(=O)CSc1nc(C2CC2)nc2c1cnn2-c1ccccc1` (stereo unspecified): the IC50 is 12.3 µM.

As to `Brc1ccccc1Cn1c(-c2cncs2)nc2ccccc21`, the IC50 was 10.6 µM.

Regarding `CCc1cc(C(=O)COc2ccccc2F)c(O)cc1O`, the IC50 was 10.8 µM.

On to `CCOc1ccc(Nc2cc(C)nc(-n3nc(C)cc3C)n2)cc1`, for which the concentration for half-maximal inhibition (IC50) is 4.19 µM.

For `COC(=O)c1ccc(OC)c(CSc2nnc(COc3ccccc3)o2)c1`, the IC50 was 23.1 µM.

As for `Cn1cc(SCC(=O)Nc2nc3ccccc3s2)c2ccccc21`, the half-maximal inhibitory concentration (IC50) was 9.23 µM.

As for `O=C(Nc1nnc(-c2ccccc2Cl)o1)c1cccnc1`, the IC50 is 16.7 µM.

Turning to `Cc1c(C(=O)OC2CCCC2C)[nH]c2c1C(=O)CCC2` (stereo unspecified), the IC50 was 0.38 µM.

On to `CCOC(=O)c1ccc(N2C(=O)c3n[nH]c(C)c3C2c2ccc(OC)cc2OC)cc1` (stereo unspecified), for which the IC50 is 16.8 µM.

For `COc1ccc(OC)c(Nc2nc(-c3cccs3)cs2)c1`, the IC50 is 28.2 µM.

On to `CCCCCCOC(=O)C(C#N)c1nc2ccccc2nc1N1CCN(C)CC1` (stereo unspecified), for which the IC50 was 12.9 µM.

On to `COc1ccccc1N1CCN(C(=O)COc2ccc(C)cc2Br)CC1`, for which the half-inhibitory concentration (IC50) is 25.9 µM.

`Cc1cc(C(=O)OCc2nnc(-c3ccccc3)o2)c(C)n1-c1ccccc1`: the IC50 is 9.88 µM.

In the case of `Cn1c(=O)n(CCCOc2ccc(Br)cc2)c2ccccc21`, the IC50 was 13.8 µM.

Take `CCCCC(=O)c1c(O)c2ccccc2oc1=O`: the IC50 is 7.48 µM.

On to `Cc1ccccc1Cn1nc(C)c(NC(=O)c2noc3c2CC(C(C)(C)C)CC3)c1C` (stereo unspecified), for which the IC50 is 9.29 µM.

For the compound `Cc1ccc(-c2noc(CSc3nnnn3C3CCCCC3)n2)cc1`, the half-inhibitory concentration (IC50) is 12.9 µM.

With `O=C(CSc1nnc2scc(-c3ccccc3)n12)Nc1nsc(-c2ccccc2)n1`, the IC50 is 13.1 µM.

Regarding `CCOc1ccccc1-c1nn2c(Cc3ccccc3)nnc2s1`, the IC50 was 0.76 µM.

Turning to `COc1ccc(-c2cnc(SCC(=O)Nc3ccc4c(c3)OCO4)n2Cc2ccco2)cc1`, the IC50 was 11.1 µM.

As for `COc1ccccc1N1CCN(C(=O)c2cc(-c3ccc(C)cc3)on2)CC1`, the IC50 is 7.85 µM.

Regarding `CCc1c(C)nc2cc(-c3cc(OC)cc(OC)c3)nn2c1N1CCCC1`, the IC50 was 25.5 µM.

`Cc1nn(-c2ccc(F)cc2)c2sc(C(=O)N3CCCCCC3)cc12`: the IC50 was 20.2 µM.

For the compound `N#C/C(=C\c1ccco1)Sc1nc2ccccc2s1`, the half-maximal inhibitory concentration (IC50) was 8.6 µM.

As for `CCCCOc1[nH]c2nc(-c3ccco3)n(Cc3ccco3)c(=N)c2c1C#N`, the IC50 was 12 µM.

`O=C(CSc1nnnn1C1CCCCC1)Nc1nc2c(s1)CCCC2`: the IC50 was 10.2 µM.

For the compound `CC(C)c1nnc(NC(=O)c2c(O)c3cccc4c3n(c2=O)CC4)s1`, the IC50 was 34.7 µM.

As to `CC(C)(C)C1CCC2(CC1)C(C#N)=C(SCC(=O)NC1CCCCC1)NC(=O)C2C#N` (stereo unspecified), the IC50 was 6.1 µM.

As for `Brc1ccc(CSc2nnc(-c3ccccn3)n2Cc2ccco2)cc1`, the half-inhibitory concentration (IC50) was 9.85 µM.

On to `NC1=NC(c2cn(-c3ccccc3)nc2-c2cccs2)n2c(nc3ccccc32)N1` (stereo unspecified), for which the concentration for half-maximal inhibition (IC50) was 16.4 µM.

For `c1ccc(-c2ccccc2-c2nc(-c3cccnc3)no2)cc1`, the IC50 is 13.9 µM.

As to `O=C1c2ccccc2C(O)(Cc2ccccc2)N1C1CCCCC1` (stereo unspecified), the 50% inhibitory concentration (IC50) is 11.5 µM.

For the compound `COc1ccc2[nH]c3c(=O)n(CCCCC(=O)N4CCC(C(N)=O)CC4)c(=S)[nH]c3c2c1`, the IC50 is 10.7 µM.

Turning to `O=S(=O)(Nc1ncnc2sc3c(c12)CCC3)c1ccc(Cl)s1`, the IC50 was 5.93 µM.

For `Cc1noc(NS(=O)(=O)c2ccc(NC(=O)COc3ccc(Cl)cc3Cl)cc2)c1C`, the IC50 was 9.41 µM.

Regarding `c1ccc(-c2cccc(-c3ccccn3)n2)nc1`, the IC50 is 19.4 µM.

With `O=C(Nc1ccc(N2CCN(C(=O)c3ccco3)CC2)c(Cl)c1)c1cccs1`, the IC50 is 12.3 µM.

For `COc1ccccc1N1CCN(Cc2nc(N)nc(Nc3ccc(C)c(Cl)c3)n2)CC1`, the IC50 was 9.02 µM.

As to `Cc1ccc(C)c(C(=O)CSc2n[nH]c(-c3ccncc3)n2)c1`, the IC50 was 2 µM.

As to `Cc1cccc(-n2ncc3c(N4CC(C)CC(C)C4)ncnc32)c1` (stereo unspecified), the IC50 is 12.2 µM.

Consider `OCCN1CCN(c2nc(-c3ccccc3)c3cc(Cl)ccc3n2)CC1`, for which the IC50 is 60.6 µM.

As to `COc1ccc(CNc2nc3c(c(=O)n(Cc4ccc(F)cc4)c(=O)n3C)n2C)cc1`, the half-maximal inhibitory concentration (IC50) is 22.5 µM.

Take `O=C(Nc1ccc(Cl)cc1)NC1CCCC1Cc1ccco1` (stereo unspecified): the half-inhibitory concentration (IC50) is 3.63 µM.

On to `CCn1c(C(=O)N2CCC(C(=O)NCCCSC3CCCCC3)CC2)cc2sccc21`, for which the IC50 was 6.22 µM.

Consider `Cc1ccc(C)c(N2CCN(C(=O)c3ccccc3Br)CC2)c1`, for which the IC50 is 11.2 µM.

Turning to `CCOC(=O)C1CCN(C(=O)c2oc3ccc(S(=O)(=O)N4CCCCCC4)cc3c2C)CC1`, the half-inhibitory concentration (IC50) was 21.6 µM.

`CC1CCCN(S(=O)(=O)c2ccc(C(=O)Nc3nnc(-c4ccccc4Cl)o3)cc2)C1` (stereo unspecified): the IC50 was 0.41 µM.

For `O=C(CSc1nnc(Cc2ccccc2)n1Cc1ccco1)NC12CC3CC(CC(C3)C1)C2`, the IC50 is 61.8 µM.

Turning to `CCOC(=O)c1c(NC(=O)CSc2nnc(C)c(=O)[nH]2)sc2c1CCC2`, the IC50 is 10.6 µM.

Turning to `CC1=CC(C)(C)N2C(=O)C3(SCC(=O)N3c3ccc(O)cc3)c3cc(C)cc1c32` (stereo unspecified), the IC50 was 11.8 µM.

For `Cc1ccc(C(C)C)c(Oc2nnnn2-c2ccccc2)c1`, the IC50 is 14.7 µM.

As to `O=C1[C@H]2[C@@H](C(=O)N1c1cc(Cl)cc(Cl)c1)[C@]1(C(=O)Nc3ccccc31)N1CCC[C@@H]21`, the IC50 was 10.1 µM.

Turning to `N#Cc1nc(-c2ccc(OCc3ccccc3Cl)cc2)oc1NCCCn1ccnc1`, the IC50 was 5.13 µM.

As to `Cc1c(-c2nc(N)nc(Nc3ccccc3)n2)oc2ccccc12`, the IC50 is 12.3 µM.

For `CC1CCN(S(=O)(=O)c2ccc(Cl)cc2Br)CC1`, the 50% inhibitory concentration (IC50) is 17.5 µM.

Regarding `COc1ccc(NC(=O)c2ccc(Cl)c(S(=O)(=O)N3CCc4ccccc4C3)c2)cn1`, the IC50 was 8.1 µM.

As for `CCOC(=O)c1cnc(-n2nc(C)cc2C)nc1NC1CCCCC1`, the IC50 was 0.54 µM.

For the compound `O=C(COc1ccccc1Br)c1ccc(O)cc1O`, the IC50 is 13.1 µM.

On to `CCOC(=O)Cc1nnc2c(Nc3ccc(Cl)cc3)nc3nonc3n12`, for which the IC50 is 3.75 µM.

As for `Cc1ccc(C)c(SCC(=O)Nc2nnc(-c3ccccc3)o2)c1`, the IC50 was 4.69 µM.

`Cc1cc(NC(=O)c2noc3c2CCCC3)nn1Cc1ccc(Cl)cc1`: the IC50 was 18.4 µM.

`O=C(NCCCc1ccccc1)c1ccccc1O`: the IC50 is 9.34 µM.

On to `CCn1cc(C(=O)NCc2ccc3c(c2)OCO3)c(=O)c2cc(F)c(N3CCN(C)CC3)cc21`, for which the IC50 is 2.8 µM.

For `CC1CCN(C(=O)c2ccc(COc3ccccc3Cl)o2)CC1`, the IC50 was 11.1 µM.

With `CCCCCCC(=O)N1CCC(c2nc3c(nnn3Cc3ccccc3Cl)c(=O)[nH]2)CC1`, the IC50 was 6.36 µM.

Take `COc1cccc(N2CCN(CC(=O)Nc3nc4c(s3)CC(C)CC4)CC2)c1` (stereo unspecified): the 50% inhibitory concentration (IC50) was 10.4 µM.

Turning to `CCn1cc(C(=O)O)c(=O)c2cnc(N3CCN(C(=O)Nc4ccccc4)CC3)nc21`, the IC50 was 1.01 µM.

In the case of `Cc1cc(N2CCC(C)CC2)nc(-n2nc(C)cc2C)n1`, the concentration for half-maximal inhibition (IC50) is 5.18 µM.

In the case of `CCn1cc(Br)c(C(=O)Nc2ccc(C(=O)OC(C)C)cc2)n1`, the IC50 is 12.3 µM.

Turning to `O=C(CSc1ncn(-c2ccccc2)n1)Nc1nc2c(s1)CCCC2`, the concentration for half-maximal inhibition (IC50) was 16.9 µM.
